# Results published in ChEMBL document CHEMBL3297684, “Discovery of biarylaminoquinazolines as novel tubulin polymerization inhibitors” (J Med Chem, 2014).
# Calls of active or inactive are those of the source. The calls are words filed in the database; no cut-off is given here.
# Tests used:
# A-431 = assay: Cytotoxicity against human A431 cells assessed as reduction in cell viability after 68 hrs by MTT assay; format: functional, cell-based; details: A-431, 68 h
# Tubulin = Tubulin (Bos taurus, UniProt Q6B856+Q862L2+Q862F3); assay: Inhibition of bovine brain tubulin polymerization after 20 mins by turbidimetry analysis
# In short: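 Electrophoretically homogeneous bovine brain tubulin at 10 μM (1.0 mg/mL) in 0.8 M monosodium glutamate, pH 6.6, with compound in 4% (v/v) DMSO. Preincubated 15 min at 30 °C without GTP, then chilled; 0.4 mM GTP added at 0 °C. Temperature raised to 30 °C and turbidity followed at 350 nm.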
# [1] = Cytotoxicity against human OVCAR8 cells assessed as inhibition of cell proliferation by SRB assay; format: functional, cell-based; details: OVCAR-8
# In short: (§1)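 Cell protein measured with sulforhodamine B. NCI/ADR-RES is isogenic with OVCAR-8 but overexpresses P-gp. Values are mean SD of at least three independent experiments.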
# [2] = target: Epidermal growth factor receptor (Homo sapiens, UniProt P00533); assay: Inhibition of EGFR (unknown origin) assessed as incorporation of [32P] gamma-ATP in to myelin basic protein after 30 mins by autoradiographic analysis
# [3] = target: Fibroblast growth factor receptor 1 (Homo sapiens, UniProt P11362); assay: Inhibition of FGFR1 (unknown origin) assessed as incorporation of [32P] gamma-ATP in to myelin basic protein after 30 mins by autoradiographic analysis
# [4] = target: Proto-oncogene tyrosine-protein kinase Src (Homo sapiens, UniProt P12931); assay: Inhibition of Src (unknown origin) assessed as incorporation of [32P] gamma-ATP in to myelin basic protein after 30 mins by autoradiographic analysis
# [5] = target: Tyrosine-protein kinase ABL1 (Homo sapiens, UniProt P00519); assay: Inhibition of Abl1 (unknown origin) assessed as incorporation of [32P] gamma-ATP in to myelin basic protein after 30 mins by autoradiographic analysis
# [6] = Cytotoxicity against human NCI-ADR-RES cells assessed as inhibition of cell proliferation by SRB assay; format: functional, cell-based; in short: as §1
# [7] = Cell cycle arrest in human OVCAR8 cells assessed as increase in number of cells at G2/M phase at 1 uM after 30 mins by flow cytometry; format: functional, cell-based; details: OVCAR-8, in the assay text read “after 24 hrs” for “after 30 mins”
# In short: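 OVCAR-8 cells grown in DMEM with 10% heat-inactivated FBS plus penicillin/streptomycin, 37 °C, 5% CO2. Exposed 24 h to 1 μM compound or drug-free medium. Fixed in 70% cold ethanol, RNase-treated (100 μg/mL, 30 min, 37 °C), stained with propidium iodide (100 μg/mL, 30 min, room temperature). 10 000 events per sample read by flow cytometry for G2/M fraction.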
# Proto-oncogene tyrosine-protein kinase Src, sequence (P12931 2-536 limits assumed): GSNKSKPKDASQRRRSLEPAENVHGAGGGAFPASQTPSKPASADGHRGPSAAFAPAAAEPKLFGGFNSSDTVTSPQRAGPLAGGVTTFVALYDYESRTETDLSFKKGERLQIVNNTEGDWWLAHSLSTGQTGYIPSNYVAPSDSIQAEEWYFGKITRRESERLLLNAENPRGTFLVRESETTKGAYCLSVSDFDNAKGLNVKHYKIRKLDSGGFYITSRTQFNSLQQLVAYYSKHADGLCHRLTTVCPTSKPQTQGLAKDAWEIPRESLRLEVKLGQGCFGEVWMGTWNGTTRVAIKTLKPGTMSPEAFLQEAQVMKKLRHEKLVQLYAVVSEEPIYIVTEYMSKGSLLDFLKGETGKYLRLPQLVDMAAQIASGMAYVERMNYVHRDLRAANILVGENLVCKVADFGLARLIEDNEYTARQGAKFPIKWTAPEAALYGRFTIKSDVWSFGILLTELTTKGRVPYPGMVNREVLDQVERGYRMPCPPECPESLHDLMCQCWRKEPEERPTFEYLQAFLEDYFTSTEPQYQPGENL
# Epidermal growth factor receptor, sequence (P00533 whole entry): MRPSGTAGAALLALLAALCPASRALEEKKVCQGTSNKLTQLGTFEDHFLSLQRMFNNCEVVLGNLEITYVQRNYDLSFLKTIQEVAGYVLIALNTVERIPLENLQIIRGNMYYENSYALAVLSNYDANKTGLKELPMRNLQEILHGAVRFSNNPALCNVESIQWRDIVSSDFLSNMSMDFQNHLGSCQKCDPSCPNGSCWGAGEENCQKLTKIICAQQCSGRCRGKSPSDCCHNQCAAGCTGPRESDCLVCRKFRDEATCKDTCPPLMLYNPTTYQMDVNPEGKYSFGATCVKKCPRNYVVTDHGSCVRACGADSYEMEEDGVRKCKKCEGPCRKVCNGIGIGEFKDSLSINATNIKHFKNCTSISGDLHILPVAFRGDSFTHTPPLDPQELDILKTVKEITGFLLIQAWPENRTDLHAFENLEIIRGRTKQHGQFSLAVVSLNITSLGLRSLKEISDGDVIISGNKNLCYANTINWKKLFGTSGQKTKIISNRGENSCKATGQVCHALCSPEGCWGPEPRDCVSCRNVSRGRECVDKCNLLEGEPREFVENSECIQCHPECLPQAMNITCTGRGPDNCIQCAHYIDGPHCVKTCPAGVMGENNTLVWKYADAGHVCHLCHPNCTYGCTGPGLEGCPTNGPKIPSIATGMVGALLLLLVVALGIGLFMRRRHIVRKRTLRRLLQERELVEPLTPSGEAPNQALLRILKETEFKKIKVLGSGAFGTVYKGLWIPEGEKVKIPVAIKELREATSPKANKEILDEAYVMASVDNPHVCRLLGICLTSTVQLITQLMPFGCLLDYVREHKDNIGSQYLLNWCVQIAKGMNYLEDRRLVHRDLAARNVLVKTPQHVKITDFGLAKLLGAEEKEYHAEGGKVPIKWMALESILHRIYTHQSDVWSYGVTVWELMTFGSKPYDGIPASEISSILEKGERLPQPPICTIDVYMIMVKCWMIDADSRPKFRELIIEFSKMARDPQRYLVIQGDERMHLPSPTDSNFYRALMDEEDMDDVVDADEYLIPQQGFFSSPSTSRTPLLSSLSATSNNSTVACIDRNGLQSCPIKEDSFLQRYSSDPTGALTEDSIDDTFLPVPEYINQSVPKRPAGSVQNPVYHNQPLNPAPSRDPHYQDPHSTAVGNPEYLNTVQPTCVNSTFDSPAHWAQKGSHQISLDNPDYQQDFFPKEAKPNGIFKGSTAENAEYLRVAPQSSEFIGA
# Fibroblast growth factor receptor 1, sequence (P11362 whole entry): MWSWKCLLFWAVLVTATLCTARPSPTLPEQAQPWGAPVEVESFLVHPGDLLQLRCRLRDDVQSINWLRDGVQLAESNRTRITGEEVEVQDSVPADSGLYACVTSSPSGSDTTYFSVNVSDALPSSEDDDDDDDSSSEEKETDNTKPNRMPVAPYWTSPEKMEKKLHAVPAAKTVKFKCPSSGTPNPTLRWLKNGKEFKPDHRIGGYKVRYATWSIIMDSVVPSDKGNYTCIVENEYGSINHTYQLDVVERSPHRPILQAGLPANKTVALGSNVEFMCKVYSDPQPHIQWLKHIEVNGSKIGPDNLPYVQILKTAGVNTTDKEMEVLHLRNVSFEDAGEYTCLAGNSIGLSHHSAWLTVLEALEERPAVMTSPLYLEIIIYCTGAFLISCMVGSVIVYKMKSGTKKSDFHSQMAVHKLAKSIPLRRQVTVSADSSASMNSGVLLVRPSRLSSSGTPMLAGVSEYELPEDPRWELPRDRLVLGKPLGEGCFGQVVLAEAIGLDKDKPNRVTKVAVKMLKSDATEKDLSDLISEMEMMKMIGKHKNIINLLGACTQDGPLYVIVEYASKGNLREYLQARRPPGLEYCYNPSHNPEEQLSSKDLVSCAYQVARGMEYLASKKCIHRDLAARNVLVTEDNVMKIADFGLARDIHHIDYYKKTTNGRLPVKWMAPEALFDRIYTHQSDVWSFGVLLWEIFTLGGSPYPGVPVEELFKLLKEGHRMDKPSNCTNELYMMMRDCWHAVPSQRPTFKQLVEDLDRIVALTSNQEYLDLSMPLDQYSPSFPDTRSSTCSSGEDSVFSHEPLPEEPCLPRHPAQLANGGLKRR
# Tyrosine-protein kinase ABL1, sequence (P00519 whole entry): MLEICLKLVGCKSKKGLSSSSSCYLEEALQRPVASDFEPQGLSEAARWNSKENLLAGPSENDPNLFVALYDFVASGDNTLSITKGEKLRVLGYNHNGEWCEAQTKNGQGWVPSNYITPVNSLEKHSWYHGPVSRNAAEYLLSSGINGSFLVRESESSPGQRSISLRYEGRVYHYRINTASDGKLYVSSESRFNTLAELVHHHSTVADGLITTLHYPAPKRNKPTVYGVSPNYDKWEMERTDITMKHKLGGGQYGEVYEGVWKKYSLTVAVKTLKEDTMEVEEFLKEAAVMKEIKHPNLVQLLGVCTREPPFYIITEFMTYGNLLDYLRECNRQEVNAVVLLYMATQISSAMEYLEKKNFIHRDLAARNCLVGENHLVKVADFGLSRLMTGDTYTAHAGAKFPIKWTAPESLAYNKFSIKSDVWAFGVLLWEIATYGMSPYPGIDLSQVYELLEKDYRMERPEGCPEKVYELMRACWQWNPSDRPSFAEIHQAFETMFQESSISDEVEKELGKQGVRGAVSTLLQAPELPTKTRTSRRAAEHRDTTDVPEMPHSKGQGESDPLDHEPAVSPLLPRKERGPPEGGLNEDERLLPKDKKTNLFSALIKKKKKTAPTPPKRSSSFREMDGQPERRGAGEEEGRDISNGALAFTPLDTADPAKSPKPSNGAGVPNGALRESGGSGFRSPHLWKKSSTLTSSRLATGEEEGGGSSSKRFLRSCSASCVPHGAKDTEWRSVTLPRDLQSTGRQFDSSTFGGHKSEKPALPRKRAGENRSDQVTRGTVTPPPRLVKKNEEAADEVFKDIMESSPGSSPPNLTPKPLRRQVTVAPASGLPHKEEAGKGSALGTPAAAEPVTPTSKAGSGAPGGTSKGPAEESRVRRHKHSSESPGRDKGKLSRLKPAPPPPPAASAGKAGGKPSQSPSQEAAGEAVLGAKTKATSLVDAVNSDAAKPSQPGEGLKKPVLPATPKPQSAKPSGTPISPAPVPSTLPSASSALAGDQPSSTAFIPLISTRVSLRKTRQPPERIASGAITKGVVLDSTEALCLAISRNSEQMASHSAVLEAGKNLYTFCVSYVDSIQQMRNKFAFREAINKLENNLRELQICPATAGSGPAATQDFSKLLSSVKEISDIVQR
IC50 (Tubulin),IC50 [2],IC50 [3],IC50 [4],IC50 [5],Structure (SMILES),EC50 (A-431),EC50 [1],EC50 [6],Activity [7]
3.2 µM,> 10 µM,> 10 µM,> 10 µM,> 10 µM,Cl.c1ccc(-c2cccc(Nc3ncnc4cc5c(cc34)OCCO5)c2)nc1,,,,
3 µM,> 10 µM,> 10 µM,> 10 µM,> 10 µM,Cl.c1cc(Nc2ncnc3cc4c(cc23)OCCO4)cc(-c2ccc[nH]2)c1,,4 µM,3.6 µM,
12 µM,> 10 µM,> 10 µM,> 10 µM,> 10 µM,Cl.c1cc(Nc2ncnc3cc4c(cc23)OCCO4)cc(-c2ccco2)c1,,,,
1.2 µM,> 10 µM,> 10 µM,> 10 µM,> 10 µM,Cl.c1cc(Nc2ncnc3cc4c(cc23)OCCO4)cc(-c2cccs2)c1,,0.01 µM,0.004 µM,Active

# The next lines start with the compound.
Structure (SMILES),IC50 (Tubulin),IC50 [2],IC50 [3],IC50 [4],IC50 [5],EC50 (A-431),EC50 [1],EC50 [6],Activity [7]
c1ccc(-c2cccc(Nc3ncnc4cc5c(cc34)OCCCO5)c2)cc1,2.3 µM,,,,,0.66 µM,0.55 µM,,
c1ccc(-c2cccc(Nc3ncnc4cc5c(cc34)OCCO5)c2)cc1,4 µM,,,,,,0.5 µM,,
CC(=O)O[C@H]1C(=O)[C@@]2(C)[C@H]([C@H](OC(=O)c3ccccc3)[C@]3(O)C[C@H](OC(=O)[C@H](O)[C@@H](NC(=O)c4ccccc4)c4ccccc4)C(C)=C1C3(C)C)[C@]1(OC(C)=O)CO[C@@H]1C[C@@H]2O [PACLITAXEL],,> 10 µM,> 10 µM,> 10 µM,> 10 µM,,0.018 µM,0.013 µM,
c1ccc(-c2csc(Nc3ncnc4cc5c(cc34)OCCO5)n2)cc1,> 20 µM,> 10 µM,> 10 µM,> 10 µM,> 10 µM,,,,
c1ccc(-c2cccc(Nc3ncnc4cc5c(cc34)OCO5)c2)cc1,1.1 µM,,,,,,0.03 µM,,Active
c1ccc(-c2ccnc(Nc3ncnc4cc5c(cc34)OCCO5)n2)cc1,> 20 µM,> 10 µM,> 10 µM,> 10 µM,> 10 µM,,,,
COc1ccc(/C=C\c2cc(OC)c(OC)c(OC)c2)cc1O [COMBRETASTATIN A4],,> 10 µM,> 10 µM,> 10 µM,> 10 µM,,0.0055 µM,5 µM,
COc1cc2ncnc(Nc3cccc(-c4ccccc4)c3)c2cc1OC,> 20 µM,> 10 µM,> 10 µM,> 10 µM,> 10 µM,,,,
